For 14 compounds, IC50 and inhibition in vivo results are on record in ChEMBL document CHEMBL1131177, “A novel class of orally active non-peptide bradykinin B2 receptor antagonists. 4. Discovery of novel frameworks mimicking the active conformation” (J Med Chem, 1998).

Structures are written as SMILES.

Assay [1] has as its target T1, B2 bradykinin receptor (Cavia porcellus, UniProt O70526).
T1 sequence (O70526 whole entry): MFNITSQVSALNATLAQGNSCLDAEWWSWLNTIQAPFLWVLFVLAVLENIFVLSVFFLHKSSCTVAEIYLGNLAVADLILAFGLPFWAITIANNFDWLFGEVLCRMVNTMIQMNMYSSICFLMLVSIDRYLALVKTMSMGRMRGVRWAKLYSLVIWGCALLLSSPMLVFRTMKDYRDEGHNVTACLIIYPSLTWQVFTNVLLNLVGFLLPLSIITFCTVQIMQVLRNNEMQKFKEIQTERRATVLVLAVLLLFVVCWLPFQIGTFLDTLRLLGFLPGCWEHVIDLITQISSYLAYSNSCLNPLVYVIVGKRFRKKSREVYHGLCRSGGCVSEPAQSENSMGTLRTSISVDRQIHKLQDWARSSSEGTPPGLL
Description: Inhibition of the specific binding of [3H]BK to Bradykinin receptor B2 in guinea pig ileum membrane preparations. The assay is classed as cell membranes. In a few lines:
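Male Hartley guinea pig ileum membranes (100000g pellet) at 0.2 mg protein/mL in pH 6.8 TES buffer with phenanthroline, bacitracin, DTT, captopril, BSA. Incubated with 0.06 nM [3H]BK plus varying compound concentrations, 60 min, room temperature. Filtration harvest, scintillation counting. Nonspecific binding defined with 1 µM unlabeled BK. IC50 as mean of at least three determinations.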

For assay [2], the target named is T2, B2 bradykinin receptor (Homo sapiens, UniProt P30411).
T2 sequence (P30411 whole entry): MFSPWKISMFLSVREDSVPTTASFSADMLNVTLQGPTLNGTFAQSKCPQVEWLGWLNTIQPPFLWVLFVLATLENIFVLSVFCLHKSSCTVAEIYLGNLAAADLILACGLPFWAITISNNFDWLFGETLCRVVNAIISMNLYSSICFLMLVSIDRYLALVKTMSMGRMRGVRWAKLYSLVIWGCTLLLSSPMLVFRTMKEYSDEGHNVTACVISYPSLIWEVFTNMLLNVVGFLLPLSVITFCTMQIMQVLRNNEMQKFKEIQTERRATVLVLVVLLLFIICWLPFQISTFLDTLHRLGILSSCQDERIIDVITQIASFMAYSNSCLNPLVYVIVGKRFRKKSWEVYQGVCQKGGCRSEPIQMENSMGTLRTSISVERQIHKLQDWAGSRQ
As to the kind of experiment: Inhibition of the specific binding of [3H]BK to human recombinant Bradykinin receptor B2 expressed in CHO cells. Type of assay: cell-based. Summed up: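 Intact CHO (dhfr-) cells stably expressing human B2, seeded at 3.0 × 10^4 cells/well and cultured 1 day. Incubated with 1.0 nM [3H]BK and compound, 2 h at 4 °C, in HEPES/N-methyl-D-glucamine buffer pH 7.2 with bacitracin, enalaprilat, BSA. Cells solubilized in SDS/NaOH for scintillation counting. Nonspecific binding defined with 1 µM BK. Run three times.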

Assay [3] concerns Cavia porcellus. Description: Antagonistic activity in inhibiting BK-induced bronchoconstriction in guinea pigs by oral administration at 1 mg/kg dose. The assay is classed as functional. In a few lines:
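Male Hartley guinea pigs (470-750 g), fasted overnight, anesthetized with pentobarbital 30 mg/kg ip, ventilated 10 mL/kg at 60 breaths/min; alcuronium 0.5 mg/kg iv, propranolol 10 mg/kg sc. BK 5 µg/kg iv; peak rise in insufflation pressure (modified Konzett–Rössler). Compound in 0.5% methylcellulose given via esophageal cannula; BK repeated 30 min later. % inhibition vs vehicle group; n = 3-4/dose.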

Usually IC50 stands for the midpoint of a concentration-inhibition curve. The inhibition in vivo is the share of the control response that was lost under treatment. Low readings indicate a weak effect, high ones a strong effect.

In the case of `CNC(=O)c1ccc(/C=C/C(=O)NCc2sccc2-c2ccc(C)c(COc3cccc4ccc(C)nc34)c2C)cc1`, the 50% inhibitory concentration (IC50) in assay [1] was 2.8 nM; in assay [2] it was 5.8 nM.

On to `CNC(=O)c1ccc(/C=C/C(=O)Nc2cccc(-c3ccc(C)c(COc4cccc5ccc(C)nc45)c3C)c2)cc1`, for which the half-inhibitory concentration (IC50) in assay [1] was 94 nM; in assay [2], above 10000 nM.

`CNC(=O)c1ccc(/C=C/C(=O)NCc2ccccc2-c2ccc(C)c(COc3cccc4ccc(C)nc34)c2C)cc1`: the 50% inhibitory concentration (IC50) in assay [2] was 2.6 nM.

For the compound `CNC(=O)c1ccc(/C=C/C(=O)NCC(=O)N(C)c2ccc(Cl)c(COc3cccc4ccc(C)nc34)c2)cc1`, the IC50 was determined as 5.1 nM in assay [1] and 110 nM in assay [2].

Regarding `CNC(=O)c1ccc(/C=C/C(=O)NCC=Cc2ccc(Cl)c(COc3cccc4ccc(C)nc34)c2Cl)cc1`, the IC50 in assay [1] is 220 nM; in assay [2], 710 nM.

With `CC(=O)Nc1ccc(/C=C/C(=O)NCC(=O)Nc2ccc(Cl)c(COc3cccc4ccc(C)nc34)c2Cl)cn1`, the IC50 in assay [1] came to 280 nM; in assay [2] it was 4200 nM.

Take `CNC(=O)c1ccc(/C=C/C(=O)NC/C=C\c2ccc(Cl)c(COc3cccc4ccc(C)nc34)c2Cl)cc1`: the concentration for half-maximal inhibition (IC50) in assay [1] was determined as 17 nM; in assay [2], 14 nM.

As to `CNC(=O)c1ccc(/C=C/C(=O)NCC(=O)N(C)c2cccc(COc3cccc4ccc(C)nc34)c2C)cc1`, the values for the IC50 in assay [1] and in assay [2] were 17 nM and 150 nM, respectively.

For the compound `CNC(=O)c1ccc(/C=C/C(=O)NCC(=O)N(C)c2ccc(OC)c(COc3cccc4ccc(C)nc34)c2OC)cc1`, the half-maximal inhibitory concentration (IC50) was 17 nM in assay [1] and 210 nM in assay [2].

As for `Cc1ccc2cccc(OCc3c(Cl)ccc(N(C)C(=O)CNC(=O)/C=C/c4ccc(/C=C/c5ccncc5)nc4)c3Cl)c2n1`, the IC50 was 0.76 nM in assay [1] and 0.51 nM in assay [2]. This compound came in with an inhibition in vivo at 1 mg/kg in assay [3] of 87.3%.

Turning to `Cc1ccc2cccc(OCc3c(Cl)ccc(N(C)C(=O)CNC(=O)/C=C/c4ccc(N5CCCC5=O)cc4)c3Cl)c2n1`, the values for the half-maximal inhibitory concentration (IC50) in assay [1] and in assay [2] were 0.55 nM and 3.2 nM, respectively. Moreover, in assay [3], the inhibition in vivo at 1 mg/kg was 85.3%.

`Cc1ccc2cccc(OCc3c(Cl)ccc(-n4cccc4CNC(=O)/C=C/c4ccc(N5CCCC5=O)cc4)c3Cl)c2n1`: the figures for the half-maximal inhibitory concentration (IC50) in assay [1] and in assay [2] were 0.58 nM and 0.41 nM, respectively. The same compound registered an inhibition in vivo at 1 mg/kg in assay [3] of 36%.

`CNC(=O)c1ccc(/C=C/C(=O)NCc2cccn2-c2ccc(Cl)c(COc3cccc4ccc(C)nc34)c2Cl)cc1`: the results for the IC50 in assay [1] and in assay [2] were 0.64 nM and 0.26 nM, respectively. In assay [3], this compound yielded an inhibition in vivo at 1 mg/kg of 67.9%.

With `CC(=O)Nc1ccc(/C=C/C(=O)NCc2cccn2-c2ccc(Cl)c(COc3cccc4ccc(C)nc34)c2Cl)cn1`, the values for the IC50 in assay [1] and in assay [2] were 0.56 nM and 0.37 nM, respectively. The compound further gave an inhibition in vivo at 1 mg/kg in assay [3] of 82.1%.
